Source: ChEMBL document CHEMBL4706606, “Re-evaluating pretomanid analogues for Chagas disease: Hit-to-lead studies reveal both in vitro and in vivo trypanocidal efficacy” (Eur J Med Chem, 2020)
pIC50: −log10 of the molar value. In brackets after ≈: the same amount, converted by molar mass. Activity calls are given as the source filed them. The calls are words filed in the database; no cut-off is given here.

Assays:
[1] = Selectivity index, ratio of IC50 for cytotoxicity against rat L6 cells to IC50 for antitrypanosomal activity against Trypanosoma cruzi Tulahuen strain C2C4 amastigotes infected in rat L6 cells
Trypanosoma cruzi [2] = assay: Antitrypanosomal activity against Trypanosoma cruzi Tulahuen strain C2C4 amastigotes infected in rat L6 cells assessed as inhibition of parasite growth incubated for 96 hrs by chlorophenol red-fl-D-galactopyranoside based colorimetric analysis; type: functional, organism-based; conditions: for pIC50: Tulahuen strain C2C4, L6, 96 h; for IC90: Tulahuen strain C2C4, L6, time 96 hrs
Method in brief: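 Tulahuen strain TcVI T. cruzi expressing β-galactosidase, grown in L6 rat skeletal myoblast host cells. IC50/IC90 growth inhibition. Each value is the mean of ≥2 independent determinations using fresh sample stock.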

[3] = Inhibition of Trypanosoma cruzi Tulahuen C4 strain CYP51 expressed in Escherichia coli by fluorescence based assay
L6 = assay: Cytotoxicity against rat L6 cells assessed as reduction in cell viability incubated for 72 hrs by alamar blue assay; type: ADME, cell-based; conditions: L6, 72 h
[4] = Cytotoxicity against rat 3T3 cells assessed as reduction in cell viability incubated for 72 hrs by alamar blue assay; type: ADME, cell-based; conditions: NIH3T3, 72 h
[5] = Selectivity index, ratio of IC50 for cytotoxicity against rat 3T3 cells to IC50 for antitrypanosomal activity against Trypanosoma cruzi Tulahuen strain C2C4 amastigotes infected in rat 3T3 cells; conditions: 3T3 cells
Trypanosoma cruzi [6] = assay: Antitrypanosomal activity against Trypanosoma cruzi Tulahuen strain C2C4 amastigotes infected in […] cells assessed as reduction in parasite growth incubated for 48 hrs by chlorophenol red-fl-D-galactopyranoside based colorimetric analysis relative to control; type: functional
Trypanosoma cruzi [7] = assay: Antitrypanosomal activity against Trypanosoma cruzi Tulahuen strain C2C4 amastigotes infected in […] cells assessed as reduction in parasite growth incubated for 48 hrs by chlorophenol red-fl-D-galactopyranoside based colorimetric analysis; type: functional, organism-based; conditions: for pIC50: Tulahuen strain C2C4, NIH3T3, 48 h; for IC90: Tulahuen strain C2C4, NIH3T3, time 48 hrs
Trypanosoma cruzi [8] = assay: Antitrypanosomal activity against bloodstream trypomastigotes form of Trypanosoma cruzi CL Brener infected in BALB/c mouse assessed as reduction in parasitemia at 100 mg/kg, po qd administered for 5 days starting from day 114 post infection followed by cyclophosphamide induced immunosuppression on days 135, 139 and 143 post infection and measured for 149 days by bioluminescence analysis; type: functional, organism-based; conditions: time 5.0 day
Method in brief: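 Female BALB/c mice, 8 weeks old, ~18 g, 5 per group. Infected i.p. with 10^3 bloodstream trypomastigotes of bioluminescent CL Brener (pTRIX2-RE9h). From day 114 p.i., oral dosing once daily for 5 days: reference drugs at 100 mg/kg in HPMC-SV with 5% DMSO, PEG400 vehicle at 50 mg/kg. Cyclophosphamide 200 mg/kg i.p. on days 135, 139 and 143. Final imaging day 149. Ex vivo organ bioluminescence days 149-151.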

[9] = Kinetic solubility of compound in water sonicated for 15 mins by HPLC analysis
[10] = Metabolic stability in human liver microsomes assessed as parent compound remaining incubated for 1 hr; type: ADME, Microsome; conditions: read-out: Stabilty
Method in brief: (§1)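 Pooled human or CD-1 mouse liver microsomes at 0.4 mg/mL microsomal protein. Percent parent remaining after 1 h incubation.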

[11] = Metabolic stability in CD-1 mouse liver microsomes assessed as parent compound remaining incubated for 1 hr; type: ADME, Microsome; method in brief: as §1
Trypanosoma cruzi [12] = assay: Antitrypanosomal activity against Trypanosoma cruzi amastigotes assessed as inhibition of parasite growth at 10 ug/ml relative to control
[13] = Half life in human liver microsomes incubated for 60 mins

| pIC50 (Trypanosoma cruzi [2]) | IC90 (Trypanosoma cruzi [2]) [nM] | pIC50 (Trypanosoma cruzi [7]) | IC90 (Trypanosoma cruzi [7]) [nM] | solubility kinetic at 0.25 h [9] [µg/mL] | remaining at 1 h [10] [%] | remaining at 1 h [11] [%] | half-life at 1 h [13] [h] | SMILES | selectivity ratio [1] | pIC50 [3] | pIC50 (L6) | pIC50 [4] | selectivity ratio [5] | %max (Trypanosoma cruzi [6]) [%] | Activity (Trypanosoma cruzi [8]) | inhibition at 10 µg/mL (Trypanosoma cruzi [12]) [%] |
| --- | --- | --- | --- | --- | --- | --- | --- | --- | --- | --- | --- | --- | --- | --- | --- | --- |
| 7.74 | 44 | 7.13 | 330 | – | – | – | – | O=[N+]([O-])c1cn2c(n1)OC(COc1ccc(-c3ccc(F)nc3)cc1)CC2 (centres undefined) | > 5560 | < 5.00 | < 4.00 | < 4.43 | > 500 | 98 | – | – |
| – | – | – | – | – | – | – | – | CSc1ccc(OCc2ncc([N+](=O)[O-])n2C)cc1 | – | – | – | – | – | – | Active | – |
| – | – | 6.02 | 2300 | – | – | – | – | CC1(COc2ccc(OC(F)(F)F)cc2)Cn2cc([N+](=O)[O-])nc2O1 (racemic) | – | < 5.00 | – | < 4.14 | – | 68 | – | – |
| 7.31 | 310 | 6.41 | 2600 | – | – | – | – | O=[N+]([O-])c1cn2c(n1)OC[C@H](OCc1ccc(-c3ccc(OC(F)(F)F)cc3)cn1)C2 | – | < 5.00 | 4.29 | < 4.14 | – | 80 | – | – |
| 6.05 | – | – | – | – | – | – | – | O=[N+]([O-])c1cn2c(n1)SCC(OCc1ccc(OCc3ccccc3)cc1)C2 (centres undefined) | – | – | – | – | – | – | – | – |
| 7.40 | 180 | – | – | – | – | – | – | O=[N+]([O-])c1cn2c(n1)OC(COc1ccc(-c3ccc(OC(F)(F)F)cc3)cn1)CC2 (centres undefined) | > 2500 | – | < 4.00 | – | – | – | – | – |
| 6.62 | 1100 | 6.24 | 1000 | < 0.1 | 85 | 76 | – | O=[N+]([O-])c1cn2c(n1)OC[C@H](OCc1ccc(-c3ccc(OC(F)(F)F)cc3Cl)cc1)C2 | 104 | < 5.00 | 4.60 | < 4.43 | > 65 | 99 | – | – |
| 6.55 | 440 | – | – | 0.13 (≈ 0.303 µM) | – | – | 1.72 | O=[N+]([O-])c1cn2c(n1)S(=O)(=O)CC(OCc1ccc(COc3ccccc3)cc1)C2 (centres undefined) | > 357 | – | < 4.00 | – | – | – | – | 95 |
| 6.51 | 6500 | – | – | 0.5 (≈ 1.23 µM) | – | – | – | CC1(COc2ccc(OC(F)(F)F)c(Cl)c2)CCn2cc([N+](=O)[O-])nc2O1 (centres undefined) | – | – | 4.28 | – | – | – | – | – |
| 6.60 | 710 | 6.55 | 410 | < 0.1 | 76 | 83 | – | O=[N+]([O-])c1cn2c(n1)OC[C@H](OCc1ccc(-c3ccc(C(F)(F)F)cc3Cl)cc1)C2 | 116 | 5.12 | 4.54 | < 4.43 | > 132 | 100 | – | – |
| – | – | 5.77 | 4100 | – | – | – | – | CC1(COc2ccc(OC(F)(F)F)cc2)Cn2c(Br)cnc2O1 (centres undefined) | – | 6.28 | – | < 4.14 | > 43 | 87 | – | – |
| 6.48 | 960 | – | – | – | – | – | – | O=[N+]([O-])c1cn2c(n1)OC(COc1cnc(-c3ccc(OC(F)(F)F)cc3)nc1)CC2 (centres undefined) | 212 | – | 4.15 | – | – | – | – | – |
| 5.32 | > 10000 | – | – | – | – | – | – | O=[N+]([O-])c1cn2c(n1)OC[C@@H](OCc1ccc(-c3ccc(C(F)(F)F)cc3Cl)cn1)C2 | 12 | – | 4.24 | – | – | – | – | – |
| – | – | 6.14 | 2100 | – | – | – | – | CC1(COc2ccc(OC(F)(F)F)cc2)Cn2nc([N+](=O)[O-])nc2O1 (centres undefined) | – | < 5.00 | – | < 4.14 | > 101 | 96 | – | – |
| 7.33 | 130 | – | – | 0.18 (≈ 0.471 µM) | – | – | – | O=[N+]([O-])c1nc2n(n1)C[C@H](OCc1ccc(OCc3ccccc3)cc1)CO2 | > 2130 | – | < 4.00 | – | – | – | – | 12 |
| 6.42 | 960 | – | – | – | – | – | – | O=[N+]([O-])c1cn2c(n1)OC(COc1ccc(-c3ccc(OC(F)(F)F)cc3)nn1)CC2 (centres undefined) | 111 | – | 4.38 | – | – | – | – | – |
| 6.25 | 1900 | – | – | 0.95 (≈ 2.43 µM) | – | – | – | CC1(COc2ccc(OC(F)(F)F)c(F)c2)CCn2cc([N+](=O)[O-])nc2O1 (centres undefined) | – | – | 4.17 | – | – | – | – | – |
| 7.28 | 330 | – | – | – | – | – | – | O=[N+]([O-])c1cn2c(n1)OC(COc1ncc(-c3ccc(OC(F)(F)F)cc3)cn1)CC2 (centres undefined) | 358 | – | 4.72 | – | – | – | – | – |
